Common to all, as to test: Alkaline comet assay
Common to all, as to type: cell-based, human

Data set [1] concerns PBLs. The following applies: 20 µM (positive control), 24 h, ± SEM. The procedure, abridged:
(§1)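 Alkaline comet assay. Cells seeded in 6-well plates at 150 000 (HT-29), 250 000 (PC3) or 600 000 (PBLs) per 2 mL and left 24 h, then exposed 24 h (37 °C, 5% CO2) to test compound at 0.5, 1 and 2 µM. Controls: untreated and 20 µM bleomycin. Cells pelleted at 1400 rpm, 10 min, 4 °C. Slides stained with DAPI (1 µg/ml); about 100 cells/slide scored. Output: mean % tail DNA ± SEM; ANOVA with Dunnett's test.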

The test system of data set [2] is HT-29 cells. Conditions: HT-29, 20 µM (positive control), 24 h, ± SEM. The procedure, abridged: as §1
For data set [3], the system named is PC-3 cells. Conditions: PC-3, 20 µM (positive control), 24 h, ± SEM. The procedure, abridged: as §1

Consider bleomycin, for which the “DNA damage (mean tail DNA %)” value is listed as 41.33 ± 1.95% in data set [1], 33.58 ± 3.62% in data set [2] and 44.99 ± 2.37% in data set [3].

These data come from article PMC12120100 (Scientific Reports, 2025).
